One may read the EC50 as the concentration giving half of the maximal effect. As usually defined, the IC50 is the midpoint of a concentration-inhibition curve. By half-life is commonly meant the time needed for the level to fall by half in the phase considered. Broadly, the bioavailability is dose-corrected exposure relative to a reference, in per cent. The term solubility denotes the concentration that dissolves in the medium under given conditions. As a reminder, the Papp is the rate of passage across a membrane or cell layer, normalised by area and donor concentration.

In series [1] the test system is Human immunodeficiency virus 1. Briefly: Antiviral activity against HIV1 HxB2 harboring integrase A124/T125 mutant by cell based luciferase reporter gene assay. The format is functional, organism-based. Conditions: Human immunodeficiency virus 1, HxB2. An outline of the steps:
(§1)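 Cell-based luciferase reporter gene assay of HIV-1 replication. Virus was HxB2 (IN A124/T125), wild-type NL4.3 (T124/T125), or recombinant NL4.3 carrying IN variants A124/T125, A124/A125, N124/T125, N124/A125 or T124/A125 (T125A). EC50 is the mean of at least two experiments. Where three or more experiments were run, relative SD was 12–43%.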

The target of series [2] is T1, Human immunodeficiency virus type 1 integrase (Human immunodeficiency virus 1, UniProt Q7ZJM1). The experiment in a line: Inhibition of HIV1 integrase by LTR cleavage assay.
In series [3] the test system is Human immunodeficiency virus 1. The experiment in a line: Antiviral activity against HIV1 NL4.3 harboring integrase T124/A125 mutant by cell based luciferase reporter gene assay. Format: functional, organism-based. Conditions: Human immunodeficiency virus 1, NL4.3. An outline of the steps:
as §1

In series [4] the test system is Human immunodeficiency virus 1. The experiment in a line: Antiviral activity against HIV1 NL4.3 harboring integrase T125A mutant by cell based luciferase reporter gene assay in presence of 50% human serum. More on the design: reference not given here. The format is functional. An outline of the steps:
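Luciferase reporter gene assay with recombinant NL4.3 carrying the IN T125A substitution. […] Each value is the mean of at least two experiments.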
(In general: Reporter assays use an easily measured gene product as a stand-in for the process of interest.)

Series [5] deals with T1, Human immunodeficiency virus type 1 integrase. Briefly: Binding affinity to HIV1 integrase by displacement assay. Conditions: read-out: Kd(app). The gist of the method: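 The displacement assay against HIV-1 integrase gives the value as an apparent dissociation constant (Kd-app).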
Series [6] in a line: Half life in human liver microsomes. The format is ADME. In general terms: Liver microsomes are a subcellular fraction often used to study metabolism.
Series [7] in a line: Half life in rat at 0.2 mg/kg, iv and 0.4 mg/kg, po. The note with it: in vivo. Format: ADME, organism-based.
The test system of series [8] is Human immunodeficiency virus 1. Briefly: Antiviral activity against HIV1 NL4.3 harboring integrase A124/A125 mutant by cell based luciferase reporter gene assay. The format is functional, organism-based. Conditions: Human immunodeficiency virus 1, NL4.3. An outline of the steps: as §1
The subject of series [9] is Human immunodeficiency virus 1. Briefly: Antiviral activity against HIV1 NL4.3 harboring integrase A124/T125 mutant by cell based luciferase reporter gene assay. Format: functional, organism-based. Conditions: Human immunodeficiency virus 1, NL4.3. An outline of the steps: as §1
Series [10] can be described thus: Oral bioavailability in rat at 0.4 mg/kg. The format is ADME, organism-based. The note with it: in vivo.
Series [11] is described as follows: Half life in rat liver microsomes. Format: ADME.
The subject of series [12] is Human immunodeficiency virus 1. The experiment in a line: Antiviral activity against HIV1 NL4.3 harboring integrase N124/A125 mutant by cell based luciferase reporter gene assay. The format is functional, organism-based. The note with it: Human immunodeficiency virus 1, NL4.3. An outline of the steps:
as §1

Series [13] in a line: Solubility of the compound at pH 6.8. Format: physicochemical. The note with it: buffer. The gist of the method:
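Solubility was measured at pH 6.8 on the amorphous powder form of the compound.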

Series [14] in a line: Apparent permeability across human Caco2 cells. The note with it: Caco-2. The format is ADME, cell-based. On the technique in general: Passage across Caco-2 layers is used to estimate intestinal permeability.
Series [15] deals with Human immunodeficiency virus 1. Briefly: Antiviral activity against HIV1 NL4.3 harboring integrase N124/T125 mutant by cell based luciferase reporter gene assay. Conditions: Human immunodeficiency virus 1, NL4.3. Format: functional, organism-based. An outline of the steps: as §1
The test system of series [16] is Human immunodeficiency virus 1. Briefly: Antiviral activity against HIV1 NL4.3 harboring integrase T124/T125 mutant by cell based luciferase reporter gene assay. The format is functional, organism-based. The note with it: Human immunodeficiency virus 1, NL4.3. The gist of the method:
as §1

The next series has as its target Cytochrome P450 2D6 (Homo sapiens, UniProt P10635). Briefly: Inhibition of CYP2D6 (unknown origin). Format: ADME.
In the next series the target is Cytochrome P450 3A4 (Homo sapiens, UniProt P08684). Briefly: Inhibition of CYP3A4 (unknown origin). Format: ADME.
The test system of series [17] is Human immunodeficiency virus 1. The experiment in a line: Ratio of EC50 for HIV1 NL4.3 harboring integrase T124/A125 mutant to EC50 for HIV1 HxB2 harboring integrase A124/T125 mutant.

T1 sequence (Q7ZJM1 whole entry): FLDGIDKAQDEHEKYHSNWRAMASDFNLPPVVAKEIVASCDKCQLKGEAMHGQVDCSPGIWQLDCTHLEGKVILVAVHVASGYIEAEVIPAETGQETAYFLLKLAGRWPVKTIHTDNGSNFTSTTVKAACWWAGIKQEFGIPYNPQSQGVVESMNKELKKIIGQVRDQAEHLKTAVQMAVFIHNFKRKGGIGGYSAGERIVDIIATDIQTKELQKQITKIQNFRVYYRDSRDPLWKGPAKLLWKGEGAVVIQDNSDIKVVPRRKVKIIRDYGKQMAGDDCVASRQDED
Cytochrome P450 2D6, sequence (P10635 whole entry): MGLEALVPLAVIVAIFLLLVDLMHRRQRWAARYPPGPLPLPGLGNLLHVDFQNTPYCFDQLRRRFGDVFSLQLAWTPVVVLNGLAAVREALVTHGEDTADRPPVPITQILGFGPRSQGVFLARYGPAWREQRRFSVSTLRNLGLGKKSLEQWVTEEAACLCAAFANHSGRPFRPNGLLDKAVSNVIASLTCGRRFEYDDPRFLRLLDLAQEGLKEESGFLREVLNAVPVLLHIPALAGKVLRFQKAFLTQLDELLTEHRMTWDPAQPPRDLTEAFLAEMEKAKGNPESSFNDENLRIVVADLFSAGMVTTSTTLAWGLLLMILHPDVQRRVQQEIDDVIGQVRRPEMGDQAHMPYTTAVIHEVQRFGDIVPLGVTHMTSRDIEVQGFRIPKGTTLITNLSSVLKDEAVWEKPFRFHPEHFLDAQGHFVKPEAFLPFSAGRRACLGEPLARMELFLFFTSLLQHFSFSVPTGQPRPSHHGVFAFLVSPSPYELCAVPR
Cytochrome P450 3A4, sequence (P08684 whole entry): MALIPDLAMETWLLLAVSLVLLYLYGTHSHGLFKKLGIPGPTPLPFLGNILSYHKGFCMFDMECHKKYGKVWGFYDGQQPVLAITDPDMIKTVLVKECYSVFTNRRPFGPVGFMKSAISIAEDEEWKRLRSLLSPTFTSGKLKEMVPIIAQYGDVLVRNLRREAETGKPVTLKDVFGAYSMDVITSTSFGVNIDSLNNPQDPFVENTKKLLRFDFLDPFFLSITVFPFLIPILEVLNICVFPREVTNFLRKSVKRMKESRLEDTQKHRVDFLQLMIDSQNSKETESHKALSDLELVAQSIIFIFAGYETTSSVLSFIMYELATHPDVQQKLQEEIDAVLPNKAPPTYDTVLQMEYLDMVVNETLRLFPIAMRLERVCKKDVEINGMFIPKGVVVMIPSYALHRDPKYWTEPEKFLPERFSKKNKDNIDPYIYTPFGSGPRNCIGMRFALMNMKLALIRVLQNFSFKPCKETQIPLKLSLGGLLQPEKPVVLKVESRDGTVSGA

In [1], `Cc1nc2ccc(Br)cc2c(-c2ccccc2)c1CC(=O)O` yielded an EC50 of over 33000 nM.

`Cc1ccc(-c2c(CC(=O)O)c(C)nc3ccc(Br)cc23)cc1` gave an EC50 in [1] of 20000 nM. Half-maximal inhibition in series [2] (IC50) required 350 nM.

Consider `Cc1ccc2c(-c3ccc4c(c3Cl)CCCO4)c([C@H](OC(C)(C)C)C(=O)O)c(C)nc2c1`, for which the EC50 in series [1] worked out at 2 nM; in series [3], 22 nM. Besides, in series [4], the “fold change (FC)” value is 83.

`CO[C@H](C(=O)O)c1c(C)nc2ccc(Br)cc2c1-c1ccc(Cl)cc1` displayed an EC50 in [1] of 450 nM. Further, in [2], it took 28 nM to reach half-maximal inhibition (IC50). Also, in [5], the Kd is 4700 nM.

For the compound `Cc1ccc2c(-c3ccc4c5c(ccnc35)CCO4)c([C@H](OC(C)(C)C)C(=O)O)c(C)nc2c1`, the figures for the concentration for a half-maximal effect (EC50) in [1] and in series [3] were 6 nM and 21 nM, respectively. The “fold change (FC)” value in [4] is on record as 4.7. The same compound gave a half-life in series [6] of 3.5 h.

In the case of `Cc1nc2ccc(Br)cc2c(-c2ccc(Cl)cc2)c1CC(=O)O`, the EC50 in series [1] worked out at 16000 nM. Moreover, it took 270 nM to reach half-maximal inhibition in series [2] (IC50).

Take `Cc1nc2cc(Cl)ccc2c(-c2ccc(Cl)cc2)c1[C@H](OC(C)(C)C)C(=O)O`: the EC50 in [1] stood at 31 nM; in [3] it was 120 nM. In addition, the Kd in series [5] was found to be 140 nM.

Take `Cc1nc2ccccc2c(-c2ccc(Cl)cc2)c1[C@H](OC(C)(C)C)C(=O)O`: the EC50 in series [1] came to 23 nM; in series [3] it was 110 nM. In addition, in [5], the Kd was found to be 49 nM.

`COC(C(=O)O)c1c(C)nc2ccc(Br)cc2c1-c1ccc(Cl)cc1` (configuration not stated) came in with an EC50 in series [1] of 990 nM. This compound also had an IC50 in series [2] of 40 nM.

Consider `Cc1nc2ccccc2c(-c2ccc3c4c(ccnc24)CCO3)c1[C@H](OC(C)(C)C)C(=O)O` [BI-224436], for which the results for the half-life in [7], in series [11] and in [6] were 8.8 h, over 5 h and 3.5 h, respectively. Further, the EC50 in series [8], in series [9], in series [1], in series [12], in series [15] and in series [16] was 11 nM each time. In addition, the bioavailability in series [10] was 54%. The solubility in [13] was over 850 µg/mL. Further, the Papp in [14] is 14 ×10⁻⁶ cm/s. Moreover, the figures for the IC50 on Cytochrome P450 2D6 and at Cytochrome P450 3A4 were over 30000 nM and 23000 nM, respectively. The “fold change (FC)” value in [4] came to 2.1.

`CO[C@@H](C(=O)O)c1c(C)nc2ccc(Br)cc2c1-c1ccc(Cl)cc1` gave an EC50 in series [1] of 47000 nM. In addition, the IC50 in [2] was 3100 nM.

For `Cc1nc2ccc(Br)cc2c(-c2ccc(Cl)cc2)c1[C@H](OC(C)(C)C)C(=O)O`, the EC50 came out at 78 nM in [1] and 610 nM in series [3]. The “Ratio EC50” value in series [17] turned out to be 8. Moreover, in series [5], the Kd was determined as 150 nM.

Take `Cc1ccc2c(-c3ccc4c(c3Cl)NCCO4)c([C@H](OC(C)(C)C)C(=O)O)c(C)nc2c1`: the EC50 in series [3] amounted to 29 nM. Also, the “fold change (FC)” value in series [4] was 15. The half-life in series [6] stood at 1.08 h.

As for `Cc1ccc2c(-c3cccc4cccnc34)c([C@H](OC(C)(C)C)C(=O)O)c(C)nc2c1`, the EC50 in series [1] came to 34 nM; in series [3], 300 nM. The “fold change (FC)” value in [4] turned out to be 4. Also, the half-life in series [6] was over 5 h.

In series [1], `Cc1nc2ccc(Br)cc2c(-c2ccc(Cl)cc2)c1C(C)C(=O)O` (configuration not stated) displayed an EC50 of 13000 nM. Also, the midpoint of inhibition in series [2], the IC50, lay at 310 nM.

Turning to `Cc1nc2ccc(Br)cc2c(-c2ccc(Cl)cc2)c1[C@H](OC(C)C)C(=O)O`, the EC50 in series [1] was 130 nM. For the same compound, the Kd in series [5] stood at 280 nM.

`Cc1nc2ccc(Cl)cc2c(-c2ccccc2)c1CC(=O)O` had an EC50 in series [1] of over 40000 nM.

`Cc1nc2ccccc2c(-c2ccc(Cl)cc2)c1CC(=O)O` registered an EC50 in [1] of over 43000 nM.

`Cc1nc2cc(F)ccc2c(-c2ccc(Cl)cc2)c1[C@H](OC(C)(C)C)C(=O)O`: the EC50 in series [1] came to 26 nM; in [3], 91 nM. Besides, the Kd in [5] turned out to be 68 nM.

For the compound `Cc1ccc2nc(C)c([C@H](OC(C)(C)C)C(=O)O)c(-c3ccc(Cl)cc3)c2c1`, the EC50 was 27 nM in series [1] and 160 nM in series [3]. Also, in series [5], the Kd was determined as 48 nM.

In the case of `Cc1ccc2c(-c3ccc(Cl)cc3)c([C@H](OC(C)(C)C)C(=O)O)c(C)nc2c1`, the EC50 in [1] stood at 13 nM; in series [3], 130 nM. Further, the Kd in [5] turned out to be 40 nM. The “fold change (FC)” value in series [4] is 25. Moreover, the half-life in [6] came to 0.417 h.

Consider `Cc1ccc2c(-c3ccc4c(c3)CCCO4)c([C@H](OC(C)(C)C)C(=O)O)c(C)nc2c1`, for which the EC50 in [1] was 7 nM; in series [3], 22 nM. Besides, the “fold change (FC)” value in series [4] was determined as 66. Moreover, the half-life in series [6] amounted to 1.1 h.

`Cc1nc2ccc(F)cc2c(-c2ccc(Cl)cc2)c1[C@H](OC(C)(C)C)C(=O)O`: the results for the EC50 in series [1] and in series [3] were 28 nM and 70 nM, respectively. The Kd in series [5] was 61 nM.

`CCCC(C(=O)O)c1c(C)nc2ccc(Br)cc2c1-c1ccc(Cl)cc1` (configuration not stated) came in with an EC50 in [1] of 920 nM. The compound further had an IC50 in series [2] of 77 nM.

(Values after ChEMBL document CHEMBL3259658, “Discovery of BI 224436, a Noncatalytic Site Integrase Inhibitor (NCINI) of HIV-1” (ACS Med Chem Lett, 2014).)
